According to publication PMC6018888 (Drug Design, Development and Therapy, 2018):

What was measured:
Type in all cases: in vivo, human
[1] = Verinurad plasma pharmacokinetics, Phase I single and multiple dose study; details: for GMR AUC0–24 (day 6/day 1) / GMR AUC0–∞ (day 6/day 1) / GMR Cmax (day 6/day 1): fed (day 6) vs fasted (day 1); for Tmax: median (range); for AUC(0-t): AUC0–24, Japanese subjects; for half-life: t1/2, Japanese subjects
In short: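 Oral modified-release tablets were given once as a single dose on day 1 (fasted overnight ≥10 h) and day 6 (after a moderate-fat breakfast), then daily fed through day 12. Serial plasma was sampled to 72 h on days 1 and 12, to 24 h on day 6, and predose on days 8–11. Samples were stored at −70°C. Cmax and AUC0–24 came from noncompartmental analysis, with comparisons as geometric mean ratios.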

[2] = Verinurad urinary pharmacokinetics; details: for CLR0–24 / fe0–24: Japanese subjects, geometric mean (95% CI)
[3] = tested on: healthy Japanese and non-Asian adult male subjects; experiment: Safety and tolerability assessment; details: for incidence of TEAEs: 10 mg dose level
In short: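 Adverse events were assessed daily in all dosed subjects, graded by Rheumatology Common Toxicity Criteria v2.0, with relatedness judged by the investigator. Clinical laboratory samples were taken at screening, admission, days 2, 5, 7 and 13, and at follow-up. Supine vital signs and oral temperature were measured at set times. Physical examination and 12-lead ECG were done at screening and follow-up.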

serum urate (sUA) = experiment: Pharmacodynamics: serum urate; details: for mean reduction of serum urate after 24 hours: multiple verinurad 10 mg doses
In short: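 Healthy males (screening sUA >4.5 mg/dL) took oral modified-release 2.5 mg tablets or placebo (6:2 per panel) once daily for 7 days (days 6–12), after a moderate-fat breakfast. Japanese panels received 2.5–15 mg and non-Asian subjects 10 mg. Serum sampled predose days 1, 6 and 8–12, then to 72 h (day 12). Maximum percent change from baseline and its timing were read directly from concentration–time data.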

[4] = Japanese subjects, 2.5 mg single dose
[5] = Japanese subjects, 5 mg single dose
[6] = Japanese subjects, 10 mg single dose
[7] = Japanese subjects, 15 mg single dose
[8] = Japanese subjects, across the dose groups 2.5–15 mg, fed vs fasted
[9] = male, human, plasma, oral, 5 mg, 5 mg once daily multiple doses, fed, day 12, geometric mean (95% CI)
[10] = male, human, plasma, oral, 10 mg, 10 mg once daily multiple doses, fed, day 12, geometric mean (95% CI)
[11] = male, human, plasma, oral, 15 mg, 15 mg once daily multiple doses, fed, day 12, geometric mean (95% CI)
[12] = multiple verinurad 10 mg doses, fed
[13] = 2.5 mg single dose, fasted, day 1
[14] = 5 mg once daily multiple doses, fed, day 12
[15] = 5 mg single dose, fasted, day 1
[16] = 10 mg once daily multiple doses, fed, day 12
[17] = 10 mg single dose, fasted, day 1
[18] = 15 mg once daily multiple doses, fed, day 12
[19] = 15 mg single dose, fasted, day 1
[20] = Japanese subjects, pooled verinurad (n=24)
[21] = Non-Asian subjects, pooled verinurad (n=6)
[22] = Japanese subjects, 2.5 mg multiple once-daily doses, fed
[23] = Japanese subjects, 5 mg multiple once-daily doses, fed
[24] = Japanese subjects, 10 mg multiple once-daily doses, fed
[25] = Japanese subjects, 15 mg multiple once-daily doses, fed
[26] = non-Asian subjects, 10 mg multiple once-daily dosing, fed

## CC(C)(Sc1ccncc1-c1ccc(C#N)c2ccccc12)C(=O)O [verinurad]
[1]; 10 mg multiple dose, fed
  AUC0–24 GMR, % (95% CI), Japanese/non-Asian: 123 (93.0–162) %
  AUC0–24 GMR, % (95% CI), Japanese/non-Asian, bodyweight normalized to 70 kg: 96.9 (77.4–121) %
  Cmax GMR, % (95% CI), Japanese/non-Asian: 138 (112–171) %
  Cmax GMR, % (95% CI), Japanese/non-Asian, bodyweight normalized to 70 kg: 109 (94.4–126) %
[1]; 10 mg single dose, fasted
  AUC0–24 GMR, % (95% CI), Japanese/non-Asian: 134 (111–161) %
  AUC0–24 GMR, % (95% CI), Japanese/non-Asian, bodyweight normalized to 70 kg: 106 (84.5–132) %
  Cmax GMR, % (95% CI), Japanese/non-Asian: 199 (167–237) %
  Cmax GMR, % (95% CI), Japanese/non-Asian, bodyweight normalized to 70 kg: 157 (132–187) %
[1]; 10 mg single dose, fed
  AUC0–24 GMR, % (95% CI), Japanese/non-Asian: 176 (137–227) %
  AUC0–24 GMR, % (95% CI), Japanese/non-Asian, bodyweight normalized to 70 kg: 139 (114–170) %
  Cmax GMR, % (95% CI), Japanese/non-Asian: 142 (107–189) %
  Cmax GMR, % (95% CI), Japanese/non-Asian, bodyweight normalized to 70 kg: 112 (88.5–143) %
[1]; [4]
  GMR AUC0–24 (day 6/day 1): 146 (101–211) %
  GMR AUC0–∞ (day 6/day 1): 131 (82.9–208) %
  GMR Cmax (day 6/day 1): 116 (105–128) %
[1]; Japanese subjects, 2.5 mg, fed
  Rac, accumulation ratio (day 12/day 6), AUC0–24: 1.06 (0.672–1.68)
[1]; Japanese subjects, 5 mg once daily multiple doses, fed, day 12
  Tmax: 4.00 (2.00–10.0) h
[1]; [5]
  GMR AUC0–24 (day 6/day 1): 185 (121–283) %
  GMR AUC0–∞ (day 6/day 1): 173 (108–278) %
  GMR Cmax (day 6/day 1): 126 (89.1–179) %
[1]; Japanese subjects, 5 mg, fed
  Rac, accumulation ratio (day 12/day 6), Cmax: 1.24 (1.01–1.53)
[1]; Japanese subjects, 10 mg single dose, fasted, day 1, geometric mean (95% CI)
  AUC0–24: 93.4 (74.2–118) ng·h/mL
[1]; [6]
  GMR AUC0–24 (day 6/day 1): 209 (172–253) %
  GMR AUC0–∞ (day 6/day 1): 197 (181–215) %
  GMR Cmax (day 6/day 1): 99.7 (85.1–117) %
[1]; Japanese subjects, 10 mg, fed
  Rac, accumulation ratio (day 12/day 6), AUC0–24: 0.886 (0.679–1.16)
  Rac, accumulation ratio (day 12/day 6), Cmax: 1.14 (0.774–1.64)
[1]; Japanese subjects, 15 mg single dose, fed, day 6, geometric mean (95% CI)
  AUC0–24: 239 (137–416) ng·h/mL
[1]; [7]
  GMR AUC0–24 (day 6/day 1): 107 (89.1–128) %
  GMR AUC0–∞ (day 6/day 1): 100 (83.1–120) %
  GMR Cmax (day 6/day 1): 112 (90.6–139) %
[1]; Japanese subjects, 15 mg, fed
  Rac, accumulation ratio (day 12/day 6), AUC0–24: 1.20 (0.979–1.46)
  Rac, accumulation ratio (day 12/day 6), Cmax: 1.09 (0.823–1.44)
[1]; [8]
  effect of moderate-fat meal on plasma AUC0–∞ (increase): 0%–97%
  effect of moderate-fat meal on plasma Cmax (increase): 0%–26%
[1]; Japanese, 10 mg single dose, fasted, geometric least square mean
  AUC0–24: 93.4 ng·h/mL
[1]; Non-Asian, 10 mg single dose, fed, geometric least square mean
  Cmax: 15.4 ng/mL
[1]; [9]
  AUC(0-t): 80.9 ng·h/mL
  half-life: 471 min
[1]; male, human, plasma, oral, 5 mg, Cmax, Japanese subjects, 5 mg once daily multiple doses, fed, day 12, geometric mean (95% CI)
  Cmax: 11.5 ng/mL
[1]; [10]
  AUC(0-t): 173 ng·h/mL
  half-life: 416 min
[1]; male, human, plasma, oral, 10 mg, Cmax, Japanese subjects, 10 mg once daily multiple doses, fed, day 12, geometric mean (95% CI)
  Cmax: 24.9 ng/mL
[1]; male, human, plasma, oral, 10 mg, Tmax, Japanese subjects, 10 mg once daily multiple doses, fed, day 12
  Tmax: 4.5 h
[1]; [11]
  AUC(0-t): 286 ng·h/mL
  half-life: 587 min
[1]; male, human, plasma, oral, 15 mg, Cmax, Japanese subjects, 15 mg once daily multiple doses, fed, day 12, geometric mean (95% CI)
  Cmax: 41.5 ng/mL
[1]; [12]
  AUC higher in Japanese vs non-Asian subjects: 23%
  Cmax higher in Japanese vs non-Asian subjects: 38%
[2]; [13]
  CLR0–24: 16.1 (9.41–27.6) mL/min
  fe0–24: 0.896 (0.620–1.29) %
[2]; 2.5 mg single dose, fed, day 6
  CLR0–24: 15.7 (9.54–25.8) mL/min
  fe0–24: 1.27 (0.659–2.47) %
[2]; [14]
  CLR0–24: 17.0 (11.8–24.5) mL/min
  fe0–24: 1.65 (0.959–2.84) %
[2]; [15]
  CLR0–24: 16.4 (11.3–23.7) mL/min
  fe0–24: 0.640 (0.279–1.47) %
[2]; 5 mg single dose, fed, day 6
  CLR0–24: 15.1 (11.8–19.3) mL/min
  fe0–24: 1.09 (0.730–1.64) %
[2]; [16]
  CLR0–24: 17.0 (9.43–25.4) mL/min
  fe0–24: 1.77 (1.38–2.25) %
[2]; [17]
  CLR0–24: 13.1 (10.1–16.9) mL/min
  fe0–24: 0.733 (0.558–0.964) %
[2]; 10 mg single dose, fed, day 6
  fe0–24: 1.63 (1.24–2.16) %
[2]; [18]
  CLR0–24: 16.0 (8.22–31.3) mL/min
  fe0–24: 1.83 (1.23–2.73) %
[2]; [19]
  CLR0–24: 9.30 (5.46–15.9) mL/min
  fe0–24: 0.788 (0.424–1.45) %
[2]; 15 mg single dose, fed, day 6
  CLR0–24: 12.0 (6.06–23.7) mL/min
  fe0–24: 1.14 (0.907–1.45) %
[2]; multiple dosing, 90% CI 79.7–126
  renal clearance GMR, Japanese vs non-Asian: 100%
[2]; multiple dosing, 90% CI 98.7–153
  fraction of drug excreted in urine GMR, Japanese vs non-Asian: 123%
[2]; single dose, fasted, 90% CI 53.7–91.4
  renal clearance GMR, Japanese vs non-Asian: 70.0%
[2]; single dose, fasted, 90% CI 70.9–124
  fraction of drug excreted in urine GMR, Japanese vs non-Asian: 93.7%
[2]; single dose, fed, 90% CI 65.0–101
  renal clearance GMR, Japanese vs non-Asian: 80.9%
[2]; single dose, fed, 90% CI 107–191
  fraction of drug excreted in urine GMR, Japanese vs non-Asian: 143%
[3]; [20]
  AE possibly related to study drug, severe severity/life-threatening: 0 n (%) [events]
  Any AE, severe severity/life-threatening: 0 n (%) [events]
  SAEs: 0 n (%) [events]
[3]; Japanese subjects
  incidence of TEAEs: 2 n
[3]; [21]
  AE possibly related to study drug, moderate severity: 0 n (%) [events]
  AE possibly related to study drug, severe severity/life-threatening: 0 n (%) [events]
  Any AE, severe severity/life-threatening: 0 n (%) [events]
  SAEs: 0 n (%) [events]
  Subjects withdrawn due to AEs: 0 n (%) [events]
[3]; all subjects
  serum chemistry, hematology, coagulation, urinalysis parameters: No safety concerns were identified
  vital signs, 12-lead electrocardiograms, physical examinations: No clinically significant findings
[3]; all subjects, during the study
  deaths, serious AEs, significant AEs of interest: No deaths, other serious AEs, or other significant AEs of interest were reported
[3]; healthy male Japanese and non-Asian subjects, single and multiple once-daily doses 2.5 to 15 mg
  tolerability: well tolerated
[3]; non-Asian subjects
  incidence of TEAEs: 2 n
[3]; one subject, 3 days after a single 2.5 mg dose, resolved by day 14
  serum creatinine elevation: 1.5 × baseline
[3]; one subject, day 13 following daily dosing with 10 mg, unlikely to be related
  TEAE of moderate severity: moderately severe muscle strain
Serum urate (sUA); Japanese and non-Asian subjects, multiple once-daily doses, fed
  time of maximum reduction in sUA: ≤ 12 hours postdose
Serum urate (sUA); [22]
  sUA least square mean maximum percent change from baseline at 12 hours: −31%
  sUA percent change from baseline at 24 hours: −16%
Serum urate (sUA); [23]
  sUA least square mean maximum percent change from baseline at 12 hours: −50%
  sUA percent change from baseline at 24 hours: −31%
Serum urate (sUA); [24]
  sUA least square mean maximum percent change from baseline at 12 hours: −62%
  sUA percent change from baseline at 24 hours: −46%
Serum urate (sUA); [25]
  sUA concentration at maximum reduction: < 2 mg/dL
  sUA least square mean maximum percent change from baseline at 12 hours: −74%
  sUA percent change from baseline at 24 hours: −55%
Serum urate (sUA); Japanese subjects
  mean reduction of serum urate after 24 hours: 46%
Serum urate (sUA); [26]
  sUA maximum percent change from baseline: −58%
  sUA percent change from baseline at 24 hours postdose: −44%
Serum urate (sUA); non-Asian subjects
  mean reduction of serum urate after 24 hours: 44%
